Laboratory results taken from ChEMBL document CHEMBL5223067, “Functionalized resorcinarenes effectively disrupt the aggregation of αA66-80 crystallin peptide related to cataracts” (RSC Med Chem, 2021).
Several values for one entry are separate records, joined by “and”; a condition that tells them apart may be missing. Equal values may be shown once. Activity calls are given as the source filed them. No cut-off for these calls is given here.

Legend:
[1] = target: T1, Alpha-crystallin A chain (Homo sapiens) (UniProt P02489); test: Inhibition of alphaA (66 to 80 residues) crystallin peptide aggregation at peptide to ligand ratio of 0.2 to 5:1 incubated for 7 days by fluorescence aggregation assay; conditions: time 7.0 day
T1 sequence (whole entry): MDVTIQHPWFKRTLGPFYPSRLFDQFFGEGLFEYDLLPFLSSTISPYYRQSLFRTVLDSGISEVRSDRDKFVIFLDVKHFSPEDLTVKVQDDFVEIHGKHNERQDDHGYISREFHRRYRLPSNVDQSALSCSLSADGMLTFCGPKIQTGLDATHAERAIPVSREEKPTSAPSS
In short: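 5360 μM peptide in 10 mM Tris was mixed with receptor at 0.2:1 to 10:1 receptor:peptide ratios and incubated 7 days at 37 °C. Proteostat dye was added (1 μL per 10 μL sample) with positive/negative dye controls. Fluorescence was read at 25 °C. Triplicates; percent inhibition plotted vs log[concentration] to derive IC50.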

[2] = target: T1, Alpha-crystallin A chain (Homo sapiens); test: Inhibition of alphaA (66 to 80 residues) crystallin peptide aggregation assessed decrease in large fibrillar aggregation at 1:1 peptide to ligand ratio incubated for 7 days by transmission electron microscopy; conditions: time 7.0 day
In short: (§1)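 Peptide incubated with receptor at 1:1 or 5:1 ratio for 7 days at 37 °C. A 10 μL aliquot taken on day 7 was loaded onto Formvar-carbon coated 200 mesh nickel grids and allowed to absorb for 2 h. Grids were washed three times with deionized water and blotted dry. Peptide-alone control; duplicate grids per sample; imaged by TEM.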

[3] = target: T1, Alpha-crystallin A chain (Homo sapiens); test: Inhibition of alphaA (66 to 80 residues) crystallin peptide aggregation assessed as amorphous small protein aggregates at 1:1 peptide to ligand ratio incubated for 7 days by transmission electron microscopy; conditions: time 7.0 day; in short: as §1
[4] = target: T1, Alpha-crystallin A chain (Homo sapiens); test: Inhibition of alphaA (66 to 80 residues) crystallin peptide aggregation assessed as decrease in peptide-receptor complex and measured upto 2 hrs by ESI-MS analysis
In short: (§2)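 Peptide and host (10 mM aqueous stocks) were mixed in equal parts to 5 mM each. Mixtures were diluted in ESI buffer (50% methanol, 49% water, 1% acetic acid) and analysed by positive-mode ESI-MS, either within 2 h of mixing or after incubation for 72+ h at 37 °C followed by 100-fold dilution.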

[5] = target: T1, Alpha-crystallin A chain (Homo sapiens); test: Inhibition of alphaA (66 to 80 residues) crystallin peptide aggregation assessed as decrease in peptide-receptor complex and measured after 72 hrs by ESI-MS analysis; in short: as §2
[6] = Binding affinity to lysine in deuterium oxide solution assessed as change in complexation induced chemical shift at 2 mM by 1H NMR analysis
[7] = Binding affinity to arginine in deuterium oxide solution assessed as change in complexation induced chemical shift at 2 mM by 1H NMR analysis
[8] = Binding affinity to histidine in deuterium oxide solution assessed as change in complexation induced chemical shift at 2 mM by 1H NMR analysis
[9] = Binding affinity to aspartic acid in deuterium oxide solution assessed as change in complexation induced chemical shift at 2 mM by 1H NMR analysis
[10] = Binding affinity to arginine in aqueous solution assessed as association constant at 1 mM by isothermal titration calorimetry
In short: (§3)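 ITC at 298 K: sample cell filled with one partner at 1 mM, titrant at 15 mM in syringe, computer-automated injections. Blank titrations into plain solvent subtracted to remove heats of dilution. Data fitted to a 1:1 (one-site) binding model to give K, ΔH and ΔS.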

[11] = Binding affinity to lysine in aqueous solution assessed as association constant at 1 mM by isothermal titration calorimetry; in short: as §3
[12] = Binding affinity to histidine in aqueous solution assessed as association constant at 1 mM by isothermal titration calorimetry; in short: as §3
[13] = target: T1, Alpha-crystallin A chain (Homo sapiens); test: Binding affinity to alphaA (66 to 80 residues) crystallin peptide in aqueous solution assessed as association constant at 1 mM by isothermal titration calorimetry; in short: as §3
[14] = Binding affinity to arginine in aqueous solution assessed as change in enthalpy at 1 mM by isothermal titration calorimetry; in short: as §3
[15] = Binding affinity to lysine in aqueous solution assessed as change in enthalpy at 1 mM by isothermal titration calorimetry; in short: as §3
[16] = Binding affinity to histidine in aqueous solution assessed as change in enthalpy at 1 mM by isothermal titration calorimetry; in short: as §3
[17] = target: T1, Alpha-crystallin A chain (Homo sapiens); test: Binding affinity to alphaA (66 to 80 residues) crystallin peptide in aqueous solution assessed as change in enthalpy at 1 mM by isothermal titration calorimetry; in short: as §3
[18] = Binding affinity to arginine in aqueous solution assessed as change in entropy at 1 mM by isothermal titration calorimetry
In short: (§4)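 ITC at 298 K. The sample cell holds one partner at 1 mM and the syringe holds titrant at 15 mM, added by automated injections. Titrations were run in water and in 10 mM Tris buffer pH 7.4. Blank titrations into plain solvent were subtracted to correct for heats of dilution. The data were fitted to a 1:1 (one-site) binding model to give K, ΔH and ΔS.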

[19] = Binding affinity to lysine in aqueous solution assessed as change in entropy at 1 mM by isothermal titration calorimetry; in short: as §4
[20] = Binding affinity to histidine in aqueous solution assessed as change in entropy at 1 mM by isothermal titration calorimetry; in short: as §4
[21] = target: T1, Alpha-crystallin A chain (Homo sapiens); test: Binding affinity to alphaA (66 to 80 residues) crystallin peptide in aqueous solution assessed as change in entropy at 1 mM by isothermal titration calorimetry; in short: as §3
[22] = Binding affinity to arginine in aqueous solution assessed as gibbs free energy change at 1 mM by isothermal titration calorimetry; in short: as §3
[23] = Binding affinity to lysine in aqueous solution assessed as gibbs free energy change at 1 mM by isothermal titration calorimetry; in short: as §3
[24] = Binding affinity to histidine in aqueous solution assessed as gibbs free energy change at 1 mM by isothermal titration calorimetry; in short: as §3
[25] = target: T1, Alpha-crystallin A chain (Homo sapiens); test: Binding affinity to alphaA (66 to 80 residues) crystallin peptide in aqueous solution assessed as gibbs free energy change at 1 mM by isothermal titration calorimetry; in short: as §3
[26] = target: T1, Alpha-crystallin A chain (Homo sapiens); test: Inhibition of alphaA (66 to 80 residues) crystallin peptide aggregation assessed as decrease in average diameter size distribution at 1:1 peptide to ligand ratio incubated for 7 days by dynamic light scattering (Rvb=12000+/-1500 nm); conditions: time 7.0 day
[27] = Binding affinity to aspartic acid in aqueous solution assessed as association constant at 1 mM by isothermal titration calorimetry; in short: as §3
[28] = Binding affinity to aspartic acid in aqueous solution assessed as change in enthalpy at 1 mM by isothermal titration calorimetry; in short: as §3
[29] = Binding affinity to aspartic acid in aqueous solution assessed as change in entropy at 1 mM by isothermal titration calorimetry; in short: as §4
[30] = Binding affinity to aspartic acid in aqueous solution assessed as gibbs free energy change at 1 mM by isothermal titration calorimetry; in short: as §3

CCCc1cc(C(CC)c2cc(C(CC)c3cc(C(CC)c4ccc(O)c(CS(=O)(=O)O)c4O)c(O)c(CS(=O)(=O)O)c3O)c(O)c(CS(=O)(=O)O)c2O)c(O)c(CS(=O)(=O)O)c1O (centres undefined)
inhibition [1]: Dose-Dependent Effect | inhibition [2]: Active | inhibition [3]: Active | inhibition [4]: inactive | inhibition [5]: inactive | Activity [6]: Active | Activity [7]: Active | Activity [8]: inactive | Activity [9]: inactive | Ka [10]: 7.27 10^3/M | Ka [11]: 5.89 10^3/M | Ka [12]: 2.94 10^3/M | Ka [13]: 1360 10^3/M | deltaH [14]: -15.7 kcal/mol | deltaH [15]: -12.1 kcal/mol | deltaH [16]: -2.59 kcal/mol | deltaH [17]: -8.28 kcal/mol | TdeltaS [18]: -10.4 kcal/mol | TdeltaS [19]: -6.45 kcal/mol | TdeltaS [20]: 6.91 kcal/mol | TdeltaS [21]: 0.092 kcal/mol | deltaG [22]: -5.27 kcal/mol and -5.28 kcal/mol | deltaG [23]: -5.62 kcal/mol | deltaG [24]: -9.5 kcal/mol and -9.51 kcal/mol | deltaG [25]: -8.37 kcal/mol | Activity [26]: 1920 nm

OCCCCc1cc(C(CCCO)c2cc(C(CCCO)c3cc(C(CCCO)c4ccc(O)c(CNCc5ccccc5)c4O)c(O)c(CNCc4ccccc4)c3O)c(O)c(CNCc3ccccc3)c2O)c(O)c(CNCc2ccccc2)c1O (centres undefined)
inhibition [1]: Dose-Dependent Effect | inhibition [2]: Active | inhibition [3]: Active | inhibition [4]: Active | inhibition [5]: Active | Activity [6]: Active | Activity [7]: Active | Activity [8]: Active | Activity [9]: Active | Ka [12]: 14.9 10^3/M | Ka [13]: 2.4 10^3/M | deltaH [16]: -7.53 kcal/mol | deltaH [17]: 4.89 kcal/mol | TdeltaS [20]: -1.84 kcal/mol | TdeltaS [21]: 9.48 kcal/mol | deltaG [24]: -5.69 kcal/mol | deltaG [25]: -4.59 kcal/mol | Ka [27]: 7.3 10^3/M | deltaH [28]: -1 kcal/mol | TdeltaS [29]: 2.9 kcal/mol | deltaG [30]: -3.9 kcal/mol | Activity [26]: 202 nm

O=S(=O)(O)CCCc1cc(C(CCS(=O)(=O)O)c2cc(C(CCS(=O)(=O)O)c3cc(C(CCS(=O)(=O)O)c4ccc(O)cc4O)c(O)cc3O)c(O)cc2O)c(O)cc1O (centres undefined)
inhibition [1]: Dose-Dependent Effect | inhibition [2]: Active | inhibition [3]: Active | inhibition [4]: inactive | inhibition [5]: inactive | Activity [6]: Active | Activity [7]: Active | Activity [8]: inactive | Activity [9]: inactive | Ka [10]: 3.64 10^3/M | Ka [11]: 4.45 10^3/M | Ka [12]: 3.44 10^3/M | Ka [13]: 380 10^3/M | deltaH [14]: -15.2 kcal/mol | deltaH [15]: -6.74 kcal/mol | deltaH [16]: -1.05 kcal/mol | deltaH [17]: -3.23 kcal/mol | TdeltaS [18]: -10.2 kcal/mol | TdeltaS [19]: -1.76 kcal/mol | TdeltaS [20]: 3.75 kcal/mol | TdeltaS [21]: 4.38 kcal/mol | deltaG [22]: -4.9 kcal/mol | deltaG [23]: -4.98 kcal/mol and -4.97 kcal/mol | deltaG [24]: -4.8 kcal/mol | deltaG [25]: -7.61 kcal/mol and -7.6 kcal/mol | Activity [26]: 3740 nm
